Calls of active or inactive are those of the source. No cut-off for these calls is given here.
Key:
[1] = tested on: T-24; assay: Cytotoxicity against human T24 cells after 72 hrs by neutral red dye assay; type: functional, cell-based; conditions: T-24, 72 h
How it was run: (§1)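 Human tumour cells were grown as monolayers with 10% FBS and penicillin/streptomycin at 37 °C in 5% CO2 (HT-29 and T-24 in McCoy's, MDA-MB-231 in Leibovitz). They were exposed to compound in DMSO (≤0.5% v/v final) at screening concentrations of 20 and 100 μM for 72 h and read by neutral red uptake. Survival is relative to cells given DMSO only, in triplicate.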

[2] = tested on: HT-29; assay: Cytotoxicity against human HT-29 cells after 72 hrs by neutral red dye assay; type: functional, cell-based; conditions: HT-29, 72 h; how it was run: as §1
[3] = tested on: MDA-MB-231; assay: Cytotoxicity against human MDA-MB-231 cells after 72 hrs by neutral red dye assay; type: functional, cell-based; conditions: MDA-MB-231, 72 h; how it was run: as §1
[4] = tested on: T-24; assay: Induction of apoptosis in human T24 cells assessed as DNA fragmentation after 48 hrs by ELISA relative to control; type: functional
How it was run: (§2)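 DNA fragmentation was measured with the Cell Death Detection ELISA Plus kit after treatment of cultured tumour cells. The signal is expressed relative to untreated control cultures, which are set to 1.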

[5] = tested on: HT-29; assay: Induction of apoptosis in human HT-29 cells assessed as DNA fragmentation after 48 hrs by ELISA relative to control; type: functional; how it was run: as §2
[6] = tested on: MDA-MB-231; assay: Induction of apoptosis in human MDA-MB-231 cells assessed as DNA fragmentation after 24 hrs by ELISA relative to control; type: functional; how it was run: as §2
[7] = tested on: HT-29; assay: Induction of apoptosis in human HT-29 cells assessed as caspase3 activation at IC50 after 48 hrs by FACS analysis relative to control; type: functional
How it was run: (§3)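 Active caspase-3 was detected by flow cytometry with a FITC anti-active-caspase-3 antibody kit, with readings at 14, 24 and 48 h. Treated cells were compared with untreated control cells. Results are scored as (+) for an increase of about 50% and (++) for a larger rise.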

[8] = Cytotoxicity against human CRL8799 cells assessed as cell survival at 20 to 100 uM after 72 hrs by neutral red dye assay; type: cell-based; conditions: read-out: Survival
How it was run: (§4)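 The non-tumoral lines were grown with 10% FBS plus penicillin/streptomycin, as monolayers at 37 °C in 5% CO2: CRL-8799 in MEG medium and CRL-11233 in BEGM. Compounds in DMSO (≤0.5% v/v final) were applied for 72 h. Survival was read by neutral red uptake against 0.5% DMSO solvent-treated controls, as the mean of triplicates.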

[9] = Cytotoxicity against human CRL11233 cells assessed as cell survival at 20 to 100 uM after 72 hrs by neutral red dye assay; type: cell-based; conditions: read-out: Survival; how it was run: as §4
[10] = tested on: T-24; assay: Cytotoxicity against human T24 cells assessed as cell survival at 100 uM after 72 hrs by neutral red dye assay; type: functional; conditions: T-24, 72 h, read-out: Survival
How it was run: (§5)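 HT-29 and T-24 cells were grown in McCoy's medium and MDA-MB-231 in Leibovitz, each with 10% FBS plus penicillin/streptomycin, as monolayers at 37 °C in 5% CO2. Compounds in DMSO (≤0.5% v/v final) were applied for 72 h. Survival was read by neutral red uptake against 0.5% DMSO-treated cells, as the mean of triplicates.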

[11] = tested on: HT-29; assay: Cytotoxicity against human HT-29 cells assessed as cell survival at 100 uM after 72 hrs by neutral red dye assay; type: functional; conditions: HT-29, 72 h, read-out: Survival; how it was run: as §5
[12] = tested on: MDA-MB-231; assay: Cytotoxicity against human MDA-MB-231 cells assessed as cell survival at 100 uM after 72 hrs by neutral red dye assay; type: functional; conditions: MDA-MB-231, 72 h, read-out: Survival; how it was run: as §5
[13] = tested on: T-24; assay: Induction of apoptosis in human T24 cells assessed as caspase3 activation at IC50 after 48 hrs by FACS analysis relative to control; type: functional; how it was run: as §3

| Structure (SMILES) | IC50 [1] | IC50 [2] | IC50 [3] | fold change (FC) [4] | fold change (FC) [5] | Activity [6] | Activity [7] | viability at 72 h, up to 100 µM [8] | viability at 72 h, up to 100 µM [9] | viability at 100 µM [10] | viability at 100 µM [11] | viability at 100 µM [12] | Activity [4] | Activity [5] | Activity [13] | fold change (FC) [6] |
| --- | --- | --- | --- | --- | --- | --- | --- | --- | --- | --- | --- | --- | --- | --- | --- | --- |
| COc1ccc(CNc2nc(NCc3ccc(OC)cc3)c3ccccc3n2)cc1 | 3.87 µM | 2.88 µM | 3.87 µM | 5 | 8.5 | inactive | 50% | 0% | 100% | < 45% | < 45% | < 45% | – | – | – | – |
| c1ccc(CCCNc2nc(NCCCc3ccccc3)c3ccccc3n2)cc1 | 3.45 µM | 2.2 µM | 4.18 µM | – | – | inactive | 75% | 87% | 2% | < 45% | < 45% | < 45% | inactive | inactive | 75% | – |
| c1ccc(CCCNc2ccnc(NCCCc3ccccc3)n2)cc1 | 8.67 µM | 12.4 µM | 0.36 µM | 1.7 | – | – | 50% | 10% | 1% | < 45% | < 45% | < 45% | – | inactive | – | 3.2 |
| CCCCCCNc1nc(SCCCC)nc2ncccc12 | 4.5 µM | 2.8 µM | 1.2 µM | 4.3 | 6.4 | – | 75% | 95% | 99% | < 45% | < 45% | < 45% | – | – | 75% | 9.3 |
| c1ccc(CCCCNc2nc(NCCCCc3ccccc3)c3cccnc3n2)cc1 | 1.4 µM | 5 µM | 1.1 µM | 4.6 | 1.4 | inactive | 50% | 86% | 82% | < 45% | < 45% | < 45% | – | – | – | – |
| c1ccc(CCNc2nc(NCCc3ccccc3)c3ccccc3n2)cc1 | 2.86 µM | 2.3 µM | 2.18 µM | – | – | inactive | – | 92% | 100% | < 45% | < 45% | < 45% | inactive | inactive | 50% | – |
| COc1ccc(CNc2nc(NCc3ccc(OC)cc3)c3cccnc3n2)cc1 | – | – | 2.9 µM | 2.3 | 2.7 | – | 50% | 85% | 100% | < 45% | < 45% | < 45% | – | – | – | 1.5 |
| c1ccc(CCCCNc2nc(NCCCCc3ccccc3)c3ccccc3n2)cc1 | 11.9 µM | 3.78 µM | 1.22 µM | – | 2 | inactive | – | 6% | 11% | < 45% | < 45% | < 45% | inactive | – | 75% | – |
| CCCCCNc1nc(SCC)nc2ncccc12 | 4.3 µM | 5.1 µM | 1.3 µM | 3.6 | 5 | – | 50% | 88% | 100% | < 45% | < 45% | < 45% | – | – | 75% | 6.6 |
| c1ccc(CCCNc2nc(NCCCc3ccccc3)c3cccnc3n2)cc1 | 13.2 µM | 1.7 µM | 5.8 µM | 3.1 | 6 | – | 50% | 0% | 0% | < 45% | < 45% | < 45% | – | – | – | 1.6 |
| CCCCCNc1nc(SC(C)C)nc2ncccc12 | 7.9 µM | 25.2 µM | 5.6 µM | 1.7 | 4.2 | – | 75% | 100% | 66% | < 45% | < 45% | < 45% | – | – | 50% | 2.2 |
| CCCCCNc1nc(SCCCC)nc2ncccc12 | 8.9 µM | 12.6 µM | 6.3 µM | – | 1.9 | – | – | 84% | 76% | < 45% | < 45% | < 45% | inactive | – | 50% | 1.7 |
| c1ccc(CNc2nc(NCc3ccccc3)c3cccnc3n2)cc1 | 13.4 µM | 11 µM | 10.3 µM | 4.6 | 2.5 | inactive | – | 85% | 90% | < 45% | < 45% | < 45% | – | – | 50% | – |
| CCCCCCCNc1nc(SCC)nc2ncccc12 | 5.3 µM | 19.9 µM | 2.6 µM | – | 2.4 | – | – | 93% | 100% | < 45% | < 45% | < 45% | inactive | – | 75% | 2.7 |
| Brc1ccc(CCNc2nc(NCCc3ccc(Br)cc3)c3ccccc3n2)cc1 | 3.32 µM | 3.47 µM | 10.4 µM | – | – | inactive | 50% | 11% | 1% | < 45% | < 45% | < 45% | inactive | inactive | 50% | – |
| c1ccc(CCNc2nc(NCCc3ccccc3)c3cccnc3n2)cc1 | 8.1 µM | 2.5 µM | 1.2 µM | 1.2 | 9.2 | inactive | 50% | 0% | 0% | < 45% | < 45% | < 45% | – | – | 75% | – |
| Cc1ccc(CCNc2nc(NCCc3ccc(C)cc3)c3ccccc3n2)cc1 | 2.17 µM | 1.64 µM | 4.65 µM | – | – | – | 50% | 0% | 0% | < 45% | < 45% | < 45% | inactive | inactive | – | 2.4 |
| c1ccc(CNc2nc(NCc3ccccc3)c3ccccc3n2)cc1 | 5.96 µM | 4.72 µM | 1.79 µM | – | 3.6 | inactive | – | 89% | 100% | < 45% | < 45% | < 45% | inactive | – | 75% | – |
| CCCCCNc1nc(NCCCCC)c2ccccc2n1 | 5.25 µM | 3.57 µM | 3.13 µM | 1.8 | 1.7 | – | – | 4% | 5% | < 45% | < 45% | < 45% | – | – | 50% | 2.5 |
